Reference: paper PMC2884008 (Chemistry & biology, 2010)
“Also recorded” adds a separate entry of the source. Read-outs that look alike come from different tables or passages of the source.

Assays:
[1] = tested on: WM35; assay: cell cycle analysis by propidium iodide FACS, WM35; format: cell-based, human; settings: 20 μM, 24 h
How it was run: (§1)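 Cells were exposed to 20 μM test compound or DMSO for 24 h. More than 10^6 cells were fixed in 70% ethanol at 4°C for ≥2 h, rehydrated in PBS and stained 20 min at 37°C with PI in 0.1% Triton X-100/PBS containing RNase A. DNA content was read by flow cytometry, and the S-phase fraction was taken as the read-out.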

[2] = tested on: immortalized murine fibroblast cell line, NIH3T3; assay: 3H-thymidine incorporation in NIH3T3; format: cell-based; settings: 20 μM
[3] = tested on: p300 HAT mutant W1466F; assay: C646 inhibition of p300 HAT mutant W1466F; format: biochemical; settings: Ki = IC50/(S/Km+1)
[4] = tested on: lung cancer line H23; assay: 3H-thymidine incorporation in H23; format: cell-based, human; settings: C646 10 μM or Lys-CoA-Tat 25 μM, 24 h
How it was run: (§2)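 Melanoma lines were grown in DMEM and NSCLC lines in RPMI 1640, both with 10% FBS, pen-strep and L-glutamine. About 5000 cells/well at ~60% sub-confluence were attached at 37°C, then exposed 24 h with DMSO at 0.2% in every condition. 3H-thymidine was added at 10 μCi/ml final for 5 h; cells were harvested onto filters and counted. Triplicates; counts normalized to pre-treatment counts.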

[5] = target: GCN5 histone acetyltransferase (Saccharomyces cerevisiae, UniProt Q03330); assay: direct radioactive HAT assay with yeast GCN5; format: biochemical; settings: compound at 10 μM
Chain of GCN5 histone acetyltransferase (Q03330 whole entry): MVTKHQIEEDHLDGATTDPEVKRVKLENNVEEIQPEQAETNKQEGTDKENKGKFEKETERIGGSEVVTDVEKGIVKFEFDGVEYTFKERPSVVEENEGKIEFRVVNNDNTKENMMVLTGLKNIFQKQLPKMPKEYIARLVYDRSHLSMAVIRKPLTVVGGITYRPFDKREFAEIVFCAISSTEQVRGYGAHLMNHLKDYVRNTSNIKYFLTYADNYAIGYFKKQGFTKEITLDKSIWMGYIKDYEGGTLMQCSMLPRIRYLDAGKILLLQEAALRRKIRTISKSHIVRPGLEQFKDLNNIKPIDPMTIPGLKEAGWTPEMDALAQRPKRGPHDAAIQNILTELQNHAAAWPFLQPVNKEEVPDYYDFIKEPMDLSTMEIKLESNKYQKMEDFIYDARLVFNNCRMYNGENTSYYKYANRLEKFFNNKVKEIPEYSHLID
How it was run: (§3)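 Enzyme: Rtt109/Vps75 70 ng, yGcn5 15 ng, SAS 300 ng, hMOZ 1 μg. After 10 min at 30°C, reactions were started with 20 μM 12C/14C-AcCoA (1:1) and run 2–4 min. Product was resolved by Tris-Tricine SDS-PAGE and quantified by autoradiography. Duplicates.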

[6] = tested on: p300 HAT mutant R1410A; assay: C646 inhibition of p300 HAT mutant R1410A; format: biochemical; settings: Ki = IC50/(S/Km+1)
[7] = tested on: three melanoma and three non-small cell lung cancer lines; assay: 3H-thymidine incorporation in cancer cell line panel; format: cell-based, human; settings: 24 h
How it was run: as §2

[8] = target: serotonin N-acetyltransferase (Ovis aries, UniProt Q29495); assay: coupled spectrophotometric AANAT assay; format: biochemical; settings: compound at 10 μM
Chain of serotonin N-acetyltransferase (Q29495 whole entry): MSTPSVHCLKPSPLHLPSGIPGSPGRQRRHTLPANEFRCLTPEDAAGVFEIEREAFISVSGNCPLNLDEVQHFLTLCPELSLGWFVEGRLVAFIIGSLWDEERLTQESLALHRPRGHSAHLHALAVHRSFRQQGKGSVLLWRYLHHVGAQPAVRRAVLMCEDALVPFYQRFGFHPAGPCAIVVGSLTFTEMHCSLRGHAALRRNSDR

[9] = tested on: p300 HAT mutant T1411A; assay: C646 inhibition of p300 HAT mutant T1411A; format: biochemical; settings: Ki = IC50/(S/Km+1)
[10] = tested on: melanoma line WM983A; assay: 3H-thymidine incorporation in WM983A; format: cell-based, human; settings: 24 h
How it was run: as §2

[11] = tested on: WM983A cells; assay: global histone H3 acetylation in WM983A cells by western blotting; format: cell-based, human; settings: 6 h, increasing concentrations
[12] = tested on: p300 HAT mutant Y1467F; assay: C646 inhibition of p300 HAT mutant Y1467F; format: biochemical; settings: Ki = IC50/(S/Km+1)
[13] = target: PCAF histone acetyltransferase (Homo sapiens, UniProt Q92831); assay: coupled spectrophotometric PCAF assay; format: biochemical; settings: compound at 10 μM
Chain of PCAF histone acetyltransferase (Q92831 493-658 limits assumed): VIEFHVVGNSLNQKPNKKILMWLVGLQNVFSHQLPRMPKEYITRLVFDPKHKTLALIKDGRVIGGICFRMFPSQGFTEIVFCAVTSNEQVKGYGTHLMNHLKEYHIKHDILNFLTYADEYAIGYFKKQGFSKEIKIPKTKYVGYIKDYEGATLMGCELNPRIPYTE

[14] = tested on: C3H 10T1/2 mouse fibroblasts; assay: histone acetylation in mouse cells, western blots of SDS and acid-urea gels; format: cell-based
How it was run: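 C3H 10T1/2 fibroblasts were grown in DMEM/10% FCS at 37°C, 6% CO2, then made quiescent in 0.5% FCS for 18–20 h. TSA at 33 nM was added for the final 30 min where used. Histones were acid-extracted, run on SDS and acid-urea gels and western blotted.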

[15] = target: Rtt109 histone acetyltransferase (Saccharomyces cerevisiae, UniProt Q07794); assay: direct radioactive HAT assay with Rtt109/Vps75 complex; format: biochemical; settings: compound at 10 μM
Chain of Rtt109 histone acetyltransferase (Q07794 whole entry): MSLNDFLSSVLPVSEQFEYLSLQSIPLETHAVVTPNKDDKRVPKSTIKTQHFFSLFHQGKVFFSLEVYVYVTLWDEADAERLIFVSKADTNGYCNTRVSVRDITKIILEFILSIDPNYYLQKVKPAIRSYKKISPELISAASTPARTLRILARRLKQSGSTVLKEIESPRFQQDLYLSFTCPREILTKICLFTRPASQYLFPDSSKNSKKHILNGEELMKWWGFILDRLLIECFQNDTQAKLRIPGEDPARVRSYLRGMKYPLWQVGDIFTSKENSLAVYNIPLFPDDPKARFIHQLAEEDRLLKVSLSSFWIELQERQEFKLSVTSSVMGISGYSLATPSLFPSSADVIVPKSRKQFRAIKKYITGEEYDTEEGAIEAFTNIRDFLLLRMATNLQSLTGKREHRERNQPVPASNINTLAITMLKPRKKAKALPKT
Chain of Rtt109 histone acetyltransferase (P53853 whole entry partner): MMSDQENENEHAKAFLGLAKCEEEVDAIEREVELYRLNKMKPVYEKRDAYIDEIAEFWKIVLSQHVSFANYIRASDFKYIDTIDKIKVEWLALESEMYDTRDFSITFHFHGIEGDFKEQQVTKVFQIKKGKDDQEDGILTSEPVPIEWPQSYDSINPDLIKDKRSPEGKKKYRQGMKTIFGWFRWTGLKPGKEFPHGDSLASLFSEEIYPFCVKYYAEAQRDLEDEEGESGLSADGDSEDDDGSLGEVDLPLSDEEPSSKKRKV
How it was run: as §3

[16] = target: MOZ histone acetyltransferase (Homo sapiens, UniProt Q92794); assay: direct radioactive HAT assay with hMOZ; format: biochemical; settings: compound at 10 μM
Chain of MOZ histone acetyltransferase (Q92794 497-780 limits assumed): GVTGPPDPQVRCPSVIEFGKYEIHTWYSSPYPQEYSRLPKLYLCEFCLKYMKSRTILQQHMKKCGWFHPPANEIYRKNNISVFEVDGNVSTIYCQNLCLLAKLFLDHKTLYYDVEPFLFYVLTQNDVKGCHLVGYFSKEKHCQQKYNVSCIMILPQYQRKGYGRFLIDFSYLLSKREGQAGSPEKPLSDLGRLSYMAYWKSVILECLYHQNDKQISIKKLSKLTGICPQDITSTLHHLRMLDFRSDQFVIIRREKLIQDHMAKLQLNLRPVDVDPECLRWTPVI
How it was run: as §3

[17] = thiol adduct formation by NMR and chromatography; format: physicochemical; settings: buffer conditions of the enzyme assay
[18] = tested on: WM983A; assay: cell cycle analysis by propidium iodide FACS, WM983A; format: cell-based, human; settings: 20 μM, 24 h
How it was run: as §1

[19] = target: Sas histone acetyltransferase (Saccharomyces cerevisiae, UniProt P40963); assay: direct radioactive HAT assay with SAS complex; format: biochemical; settings: compound at 10 μM
Chain of Sas histone acetyltransferase (P40963 whole entry): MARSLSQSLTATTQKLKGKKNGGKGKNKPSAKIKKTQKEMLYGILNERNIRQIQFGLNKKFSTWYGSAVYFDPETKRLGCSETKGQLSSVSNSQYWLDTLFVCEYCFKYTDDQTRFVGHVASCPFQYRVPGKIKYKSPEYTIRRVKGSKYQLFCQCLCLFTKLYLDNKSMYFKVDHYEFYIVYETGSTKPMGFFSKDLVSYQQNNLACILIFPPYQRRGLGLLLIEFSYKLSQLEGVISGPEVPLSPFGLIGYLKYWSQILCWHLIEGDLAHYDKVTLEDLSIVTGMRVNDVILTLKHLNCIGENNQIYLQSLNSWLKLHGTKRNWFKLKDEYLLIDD
Chain of Sas histone acetyltransferase (Q04003 whole entry partner): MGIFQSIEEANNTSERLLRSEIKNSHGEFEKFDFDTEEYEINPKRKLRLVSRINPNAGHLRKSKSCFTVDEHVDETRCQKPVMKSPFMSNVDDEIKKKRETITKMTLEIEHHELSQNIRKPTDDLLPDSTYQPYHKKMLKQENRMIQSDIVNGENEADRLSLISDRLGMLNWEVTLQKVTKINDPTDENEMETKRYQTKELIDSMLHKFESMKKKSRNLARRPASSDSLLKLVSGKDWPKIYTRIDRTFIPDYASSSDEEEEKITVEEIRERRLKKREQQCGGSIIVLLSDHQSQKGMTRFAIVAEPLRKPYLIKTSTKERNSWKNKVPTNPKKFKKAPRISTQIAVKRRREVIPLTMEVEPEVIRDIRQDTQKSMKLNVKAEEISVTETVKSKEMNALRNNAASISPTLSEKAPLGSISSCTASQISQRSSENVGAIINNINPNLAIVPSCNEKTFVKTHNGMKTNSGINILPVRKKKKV
Chain of Sas histone acetyltransferase (Q99314 whole entry partner): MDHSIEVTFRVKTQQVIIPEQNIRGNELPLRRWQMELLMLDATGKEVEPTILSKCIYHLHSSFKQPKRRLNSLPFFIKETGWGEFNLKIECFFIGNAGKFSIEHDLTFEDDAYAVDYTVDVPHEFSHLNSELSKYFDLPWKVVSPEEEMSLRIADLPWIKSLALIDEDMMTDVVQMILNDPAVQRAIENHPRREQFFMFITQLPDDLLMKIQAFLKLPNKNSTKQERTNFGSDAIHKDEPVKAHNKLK
How it was run: as §3

[20] = tested on: melanoma line WM35; assay: 3H-thymidine incorporation in WM35; format: cell-based, human; settings: C646 10 μM or Lys-CoA-Tat 25 μM, 24 h
How it was run: as §2

[21] = target: T1, p300 HAT (Homo sapiens, UniProt Q09472, DEL1529-1560/M1652G); assay: direct radioactive 14C-acetyl-CoA transfer p300 HAT assay; format: biochemical; settings: for p300 HAT inhibition, in words: analogs compared with C646
T1 sequence (Q09472 with tags, fused parts or gaps DEL1529-1560/M1652G limits assumed): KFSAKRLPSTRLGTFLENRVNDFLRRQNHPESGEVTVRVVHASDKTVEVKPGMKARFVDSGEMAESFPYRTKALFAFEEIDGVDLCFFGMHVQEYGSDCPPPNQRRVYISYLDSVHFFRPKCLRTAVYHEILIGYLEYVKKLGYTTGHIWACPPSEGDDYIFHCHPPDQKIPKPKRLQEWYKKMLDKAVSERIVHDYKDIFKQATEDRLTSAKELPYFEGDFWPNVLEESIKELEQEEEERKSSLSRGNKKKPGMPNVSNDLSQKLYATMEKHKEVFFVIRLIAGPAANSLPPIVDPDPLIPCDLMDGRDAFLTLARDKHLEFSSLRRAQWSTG

[22] = target: p300/CBP HAT; settings: read-out: Ki for p300/CBP HAT, cited from earlier work
[23] = tested on: p300/CBP HAT; assay: p300 HAT inhibition, literature values; format: biochemical; settings: Ki compared with C646

With `CC1=NN(c2ccc(C(=O)O)cc2)C(=O)/C1=C\c1ccc(-c2cc(C)c(C)cc2[N+](=O)[O-])o1` [Compound C646] the cell cycle effect [1] was “G1-S cell cycle arrest; also recorded: decrease in %S phase”, the “3H-thymidine incorporation / cell proliferation” value [2] was “not inhibited; also recorded: does not have a significant inhibitory effect” and the “increase of apparent Ki versus wild type p300” value (“increase” below) [3] was 7 fold. For the same compound, the 3H-thymidine incorporation [4] was “quite susceptible”, the “inhibition of GCN5” value [5] was “less than 10%” and the “increase” value [6] was “at least 2 fold”. The 3H-thymidine incorporation ([7]; C646 10 μM) was “capable of reducing; also recorded: Two out of three non-small cell lung adenocarcinoma cell lines demonstrate significant growth inhibition”, the “inhibition of serotonin N-acetyltransferase” value [8] was “less than 10%” and the “increase” value [9] was “at least 2 fold”. For the same compound, the IC50 ([10]; read-out: IC50 for 3H-thymidine incorporation) was 10 to 20 µM, the “cell proliferation via 3H-thymidine incorporation” value ([10]; up to 20 μM) was “inhibits WM983A melanoma cell proliferation” and the “global histone H3 acetylation” value [11] was “dose-dependent reduction; also recorded: blocks H3 acetylation”. The “increase” value [12] was “at least 2 fold”, the “inhibition of PCAF” value [13] was “less than 10%” and the “basal acetylation levels of H3 and H4” value ([14]; 25 μM, 1-3 h, H3K9ac, H4K12ac) was “slightly diminished; also recorded: reduces histone H3 and H4 acetylation levels”. For the same compound, the “TSA-inducible acetylation of H3 and H4” value ([14]; 25 μM, 1-3 h before TSA (33 nM, final 30 min)) was “virtually completely inhibits; also recorded: abrogates TSA-induced acetylation”, the “inhibition of Rtt109” value [15] was “less than 10%” and the “inhibition of MOZ” value [16] was “less than 10%”. The “thiol adduct formation with DTT or beta-mercaptoethanol” value [17] was “no evidence of reaction”, the cell cycle effect [18] was “G1-S cell cycle arrest; also recorded: decrease in %S phase” and the “inhibition of Sas” value [19] was “less than 10%”. The 3H-thymidine incorporation [20] was “quite susceptible”.
In the case of `CC1=NN(c2ccc(C(N)=O)cc2)C(=O)C1=Cc1ccc(-c2cc(C)c(C)cc2[N+](=O)[O-])o1` [Compound 6a], the “p300 HAT inhibition, in words” value [21] is reported as “well tolerated”.
With `CC1=NN(c2cccc(C(=O)O)c2)C(=O)C1=Cc1ccc(-c2cc(C)c(C)cc2[N+](=O)[O-])o1` [Compound 6e] the “p300 HAT inhibition, in words” value [21] was “well tolerated”.
For `CC1=NN(c2ccc(C(=O)O)cc2)C(=O)C1=Cc1ccc(-c2cc(C)c(C)cc2CO)o1` [Compound 6l], the “p300 HAT inhibition, in words” value [21] was “substantial reduction in potency”.
In the case of `COC(=O)c1cccc(N2N=C(C)C(=Cc3ccc(-c4cc(C)c(C)cc4[N+](=O)[O-])o3)C2=O)c1` [Compound 6i], the “p300 HAT inhibition, in words” value [21] is reported as “well tolerated”.
In the case of `CC1=NN(c2ccc(S(=O)(=O)O)cc2)C(=O)C1=Cc1ccc(-c2cc(C)c(C)cc2[N+](=O)[O-])o1` [Compound 6f], the “p300 HAT inhibition, in words” value [21] is reported as “well tolerated”.
With `CC(/C=C/C(=O)NO)=C\[C@@H](C)C(=O)c1ccc(N(C)C)cc1` [TSA, trichostatin A, reference compound] the “H3 and H4 acetylation after HDAC inhibitor” value ([14]; TSA 33 nM, 30 min) was “increased H3 and H4 acetylation”.
In the case of `COC(=O)c1ccc(N2N=C(C)C(=Cc3ccc(-c4cc(C)c(C)cc4[N+](=O)[O-])o3)C2=O)cc1` [Compound 6h], the “weakening of p300 inhibitory potency compared with C646” value ([21]; relative IC50 referenced to C646) is reported as over 15 fold.
In the case of `CC1=NN(c2ccc(S(N)(=O)=O)cc2)C(=O)C1=Cc1ccc(-c2cc(C)c(C)cc2[N+](=O)[O-])o1` [Compound 6g], the “p300 HAT inhibition, in words” value [21] is reported as “well tolerated”.
With “Ac-Asp-Asp-Asp-Asp-Tat [Ac-DDDD-Tat, reference compound]” the “3H-thymidine incorporation, control compounds” value [7] was “no effects” and the “p300 HAT inhibition, in words” value [21] was “lack p300 inhibitory properties”.
For `CC(=O)N[C@@H](CCCCNC(=O)CSCCNC(=O)CCNC(=O)[C@H](O)C(C)(C)COP(=O)(O)OP(=O)(O)OC[C@H]1O[C@@H](n2cnc3c(N)ncnc32)[C@H](O)[C@@H]1OP(=O)(O)O)C(N)=O` [Lys-CoA], the Ki ([22]; ref Lau et al., 2000) is listed as 0.02 µM and the “fold more potent than C646” value [23] is listed as 20 fold.
In the case of `COc1ccc(C(=O)C2=C3OC(C)(C)[C@@H](CC=C(C)C)C[C@@]34C[C@@H](CC=C(C)C)C(C)(C)[C@@](CC=C(C)C)(C2=O)C4=O)cc1O` [LTK14], the Ki ([22]; ref Mantelingu et al., 2007, Arif et al., 2009) is given as 5.1 µM and the “fold weaker than C646” value [23] is given as “about 12 fold”.
